The nature of data set [1]: Antiinflammatory activity in LPS-induced mouse […] cells assessed as PGJ2 synthesis at 10 uM relative to control. The format is functional, RAW264.7.
Data set [2] relates to Rattus norvegicus. Kind of data set: Analgesic activity in rat assessed as reversal of mechanical hyperalgesia at 0.1 to 1 mg/kg, po. The format is functional. To be noted: dose mg/kg 0.1-1.
Data set [3] deals with Rattus norvegicus. The data set is described as follows: Reversal of PAF-induced allodynia in ip dosed rat after 40 to 60 mins by paw withdrawal test. The format is functional. In outline: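 Rat tonic inflammatory pain model with platelet-activating factor injected into the hind paw. Doses of 3, 4.5, 6.8, 10.1 and 15.2 mg/kg given i.p. Paw withdrawal threshold to mechanical pressure read 40-60 min post-drug. Approximate ED-50 estimated from the dose-response curve for reversal of PAF-induced allodynia.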

For another data set, the target named is Cannabinoid receptor 1 (Homo sapiens, UniProt P21554). The data set is described as follows: Binding affinity to CB1 receptor (unknown origin).
Sequence of Cannabinoid receptor 1 (P21554 whole entry): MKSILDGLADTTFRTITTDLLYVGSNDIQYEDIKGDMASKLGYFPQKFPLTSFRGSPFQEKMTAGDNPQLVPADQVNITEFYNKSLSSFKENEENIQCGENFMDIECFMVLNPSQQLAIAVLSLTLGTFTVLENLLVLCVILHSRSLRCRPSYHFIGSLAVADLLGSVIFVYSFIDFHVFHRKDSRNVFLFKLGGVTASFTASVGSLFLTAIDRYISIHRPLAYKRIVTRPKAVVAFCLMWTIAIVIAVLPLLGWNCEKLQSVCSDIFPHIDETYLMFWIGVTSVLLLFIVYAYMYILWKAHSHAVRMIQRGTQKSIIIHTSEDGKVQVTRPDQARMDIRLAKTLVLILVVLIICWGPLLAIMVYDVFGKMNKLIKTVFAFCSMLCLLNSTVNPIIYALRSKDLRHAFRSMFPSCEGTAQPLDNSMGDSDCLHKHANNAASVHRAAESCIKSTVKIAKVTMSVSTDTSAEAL
For data set [4], the system named is Mus musculus. The data set is described as follows: Antiinflammatory activity in mouse assessed as reduction of IL-1beta/TNF-alpha-induced leukocyte count in air pouches at 0.1 mg/kg/day. On the set-up: scale not given: the % may be the effect or the level left. The format is functional. In outline: (§1)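 Mouse acute inflammation: IL-1β and TNFα injected into air pouches formed on the back. Drug dosed daily, and leukocytes counted in pouch exudates.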

In data set [5] the test system is Mus musculus. Kind of data set: Antiinflammatory activity in mouse assessed as reduction of IL-1beta/TNF-alpha-induced leukocyte count in air pouches at 0.2 mg/kg/day. The format is functional. Details: scale not given: the % may be the effect or the level left. In outline:
as §1

For data set [6], the system named is Mus musculus. Kind of data set: Antiinflammatory activity in mouse assessed as adhering leukocytes at 1 mg/kg, po after 6 hrs relative to vehicle-treated control. The format is functional. In outline:
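Given orally in oil over 0.01 to 1.0 mg/kg. Peritoneal cells collected from mice 6 hours after dosing and cultured 18-20 hours before leukocyte adhesion was measured. Compared with vehicle-dosed mice.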

Data set [7] is described as follows: Inhibition of MMP-3 release in TNF alpha-induced HFLS cells at 10 uM. The format is functional. To be noted: Homo sapiens.
Data set [8] can be described thus: Induction of LXA4 production in HFLS cells at 1 to 30 uM incubated for 1 hr followed by TNF-alpha challenge for 18 hrs by ELISA relative to control. The format is functional, Homo sapiens.
The subject of data set [9] is Blood. Kind of data set: Induction of LXA4 production in human blood at 1 to 30 uM incubated for 5 hrs by ELISA. The format is functional. A general note: ELISA stands for enzyme-linked immunosorbent assay.
The test system of data set [10] is Mus musculus. The data set is described as follows: Reduction of cell invasion to peritoneum in zymosan-A-induced FVB mouse peritonitis model at 1.5 mg/kg, iv by mass spectrometry. The format is functional. On the set-up: scale not given: the % may be the effect or the level left.
Data set [11] relates to Mus musculus. The data set is described as follows: Induction of LXA4 production in zymosan-A-induced FVB mouse peritonitis model at 1.5 mg/kg, iv by mass spectrometry relative to control. The format is functional.
The test system of data set [12] is Blood. The data set is described as follows: Induction of LXA4 production in human blood at 25 uM after 1 hr in presence of 12/15 LOX inhibitor baicalein relative to control. The format is functional.
A short description of data set [13]: Plasma concentration in patient at 20 mg, po after 2 hrs. The format is ADME, organism-based. The following applies: human. In outline: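 Single oral 20 mg dose in humans. Plasma sampled two hours post-dose, reported as mean ± R.S.D., n=9; glucuronide measured as well.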
A short description of data set [14]: Drug metabolism in rat hepatocytes assessed as parent compound remaining after 2 hrs. The format is ADME, cell-based, Hepatocyte. To be noted: read-out: Stability.
Data set [15] can be described thus: Drug metabolism in dog hepatocytes assessed as parent compound remaining after 2 hrs. The format is ADME, cell-based, Canis lupus familiaris, Hepatocyte. To be noted: read-out: Stability.
Data set [16] can be described thus: Drug metabolism in cynomolgus monkey hepatocytes assessed as parent compound remaining after 2 hrs. The following applies: read-out: Stability. The format is ADME, cell-based, Hepatocyte.
A short description of data set [17]: Drug metabolism in human hepatocytes assessed as parent compound remaining after 2 hrs. The format is ADME, cell-based, Hepatocyte. To be noted: read-out: Stability.
The species entered for data set [18] is Mus musculus. Kind of data set: Stimulation of phospholipase A2 in mouse brain synaptosomes using [1-14C]phosphotidylcholine as substrate assessed as arachidonic acid release relative to control. The format is subcellular.
For data set [19], the system named is Mus musculus. The data set is described as follows: Antiinflammatory activity in mouse peritonitis model assessed as reduction of pro-inflammatory cell migration into peritoneal cavity at 0.3 mg/kg, po. The format is functional. Details: scale not given: the % may be the effect or the level left. In outline: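 Mouse peritonitis induced by thioglycollate challenge. Compound given orally, and migration of pro-inflammatory cells into the peritoneal cavity quantified.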

Data set [20] is described as follows: Antiinflammatory activity in LPS-induced mouse […] cells assessed as PGJ2 synthesis at 3 uM relative to control. The format is functional, RAW264.7.
A short description of data set [21]: Antiinflammatory activity in LPS-induced mouse […] cells assessed as PGJ2 synthesis at 3 uM in presence of polyclonal antiGPR18 relative to control. The format is functional, RAW264.7.
Data set [22] concerns RAW. Kind of data set: Antiinflammatory activity in mouse RAW cells assessed as arachidonic acid release at 1.5 uM after 1 hr by liquid scintillation counting analysis in presence of [14C]-arachidonic acid relative to control. The format is functional. In outline:
(§2)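 RAW cells labelled 2 hr with 14C-arachidonic acid, then medium changed to RPMI + 0.1% BSA. Cells treated 1 hr with non-radioactive test agent added in 10 µl DMSO; DMSO alone as control. Release counted by LSC on a 0.1 ml medium aliquot, expressed as treated/control, means ± SD.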

Data set [23] concerns RAW. Kind of data set: Antiinflammatory activity in mouse RAW cells assessed as arachidonic acid release at 3 uM after 1 hr by liquid scintillation counting analysis in presence of [14C]-arachidonic acid relative to control. The format is functional. In outline: as §2
The test system of data set [24] is RAW. Kind of data set: Antiinflammatory activity in mouse RAW cells assessed as arachidonic acid release at 6 uM after 1 hr by liquid scintillation counting analysis in presence of [14C]-arachidonic acid relative to control. The format is functional. In outline:
as §2

Data set [25] deals with RAW. Kind of data set: Antiinflammatory activity in mouse RAW cells assessed as arachidonic acid release at 12 uM after 1 hr by liquid scintillation counting analysis in presence of [14C]-arachidonic acid relative to control. The format is functional. In outline:
as §2

The test system of data set [26] is RAW. Kind of data set: Antiinflammatory activity in mouse RAW cells assessed as arachidonic acid release at 24 uM after 1 hr by liquid scintillation counting analysis in presence of [14C]-arachidonic acid relative to control. The format is functional. In outline:
as §2

As for `CCCCC/C=C\C/C=C\C/C=C\CCCCC(=O)NCC(=O)O`, the Activity in data set [1] is given as 203%.
Regarding `CCCCC/C=C\C/C=C\C/C=C\C/C=C\CCCC(=O)NC(C)(C)C(=O)O`, in data set [1], the Activity is recorded as 220%.
The term ED50 denotes the dose at which the effect has come halfway, by size or by number of responders. In general, Ki refers to a measure of affinity in units of concentration, obtained from inhibition or displacement. What is called inhibition is the share of the control response that was lost under treatment. On to `CCCCCCC(C)(C)c1cc(O)c2c(c1)OC(C)(C)[C@@H]1CC=C(C(=O)O)C[C@@H]21` [LENABASUM], for which the Activity entry with Rattus norvegicus [2] is “<=60%”; in the data set with Mus musculus [4], 42.3%; in the data set with Mus musculus [5] it was 65.5%; in the data set on Mus musculus [6], 24%; with Mus musculus [10], 75%; with Blood [12] it was more than 90%. In addition, the ED50 in the data set on Rattus norvegicus [3] came out at 4.2 mg/kg. The compound also had a Ki at Cannabinoid receptor 1 of 5.7 nM. In data set [7], this compound registered an inhibition at 10 µM of 88%. Moreover, the Ratio in data set [8] was determined as 2; in the data set with Blood [9], 2; in the data set on Mus musculus [11] it was 7. The concentration at 2 h in data set [13] was 599 ng/mL. The remaining at 2 h in data set [14] turned out to be 103%; in [15], 90%; in data set [16], 86%; in [17], 83%.
Regarding `CCCCCCCCCCCCCCCC(=O)NCC(=O)O` [PALMITOYL GLYCINE], in [1], the Activity is listed as 100%.
Consider `CCCCCCCC/C=C\CCCCCCCC(=O)NC(C)(C)C(=O)O`, for which, in data set [1], the Activity was found to be 118%.
Consider `CCCCCc1cc(O)c2c(c1)OC(C)(C)[C@@H]1CCC(C(=O)O)=C[C@@H]21`, for which the Activity in the data set listed under Mus musculus [18] stood at 20%.
`CCCCC/C=C\C/C=C\C/C=C\C/C=C\CCCC(=O)N[C@@H](C)C(=O)O`: in data set [1], the Activity is recorded as 212%.
For `CCCCC/C=C\C/C=C\C/C=C\C/C=C\CCCC(=O)NCC(=O)O` [ARACHIDONOYL GLYCINE], the Activity with Mus musculus [19] was determined as 60%; in data set [1], 213%; in data set [20], 100%; in data set [21], 50%. For the same compound, the T/C with RAW [22] is 1; with RAW [23], 1.2; in the data set with RAW [24], 1.4; with RAW [25] it was 1.85; with RAW [26], 2.95.

The record behind these values is ChEMBL document CHEMBL3259777, “The cannabinoid acids, analogs and endogenous counterparts” (Bioorg Med Chem, 2014).
